Consider four compounds from ChEMBL document CHEMBL1141807, “New phenolic and quinone-methide triterpenes from Maytenus amazonica” (J Nat Prod, 1999).

Experiment [1] relates to P388. Description: Cytotoxicity against mouse P388 ATCC CCL-46 cells. The format is functional, cell-based. The essentials: (§1)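 Lines maintained in log-phase growth in EMEM/neaa with 5% fetal calf serum, 10-2 M sodium bicarbonate, 0.1 g/L penicillin G and 0.1 g/L streptomycin sulfate. P-388 grown as suspension culture; A-549, HT-29 and MEL-28 as monolayers. Compounds dissolved in DMSO–MeOH (1:9). Read-out IC50 in µg/mL.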

Experiment [2] is described as follows: Cytotoxicity against human SK MEL28 ATCC HTB-72 cells. The following applies: SK-MEL-28. The format is functional, cell-based. The essentials: as §1
Experiment [3] has as its system HT-29. In words: Cytotoxicity against human HT-29 ATCC HTB-38 cells. It counts as functional, cell-based. The essentials: as §1
Experiment [4] has as its target Aldo-keto reductase family 1 member B1 (Homo sapiens, UniProt P15121). In words: Inhibition of human recombinant aldose reductase. The essentials: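 Recombinant human aldose reductase, purified by a published method. In vitro inhibition measured by a modified version of that method. Values given as IC50 in µg/mL.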
Experiment [5] concerns A549. In words: Cytotoxicity against human A549 ATCC CCl-185 cells. The format is functional, cell-based. The essentials: as §1

≈ marks a conversion by molar mass, not a printed value.

In general, IC50 refers to the midpoint of a concentration-inhibition curve. Turning to `CC1=C(O)C(=O)C=C2C1=C[C@H](O)[C@@H]1[C@@]2(C)CC[C@@]2(C)[C@@H]3C[C@@H](C)C(=O)C[C@]3(C)CC[C@]12C`, the IC50 was 5 µg/mL (≈ 11.4 µM) in experiment [1]; 5 µg/mL (≈ 11.4 µM) in experiment [2]; 5 µg/mL (≈ 11.4 µM) in experiment [3]; 57 µM in experiment [4]; 5 µg/mL (≈ 11.4 µM) in experiment [5].
Regarding `C[C@@H]1C[C@@H]2[C@@](C)(CC[C@@]3(C)[C@@]2(C)CC=C2c4cc(O)c(O)c(C=O)c4C=C[C@]23C)CC1=O`, the concentration for half-maximal inhibition (IC50) in experiment [1] was 10 µg/mL (≈ 23 µM); in experiment [2], 10 µg/mL (≈ 23 µM); in experiment [3], 10 µg/mL (≈ 23 µM); in experiment [4], 57.5 µM; in experiment [5], 10 µg/mL (≈ 23 µM).
Consider `Cc1c(O)c(O)cc2c1C(=O)C[C@@H]1[C@@]2(C)CC[C@@]2(C)[C@@H]3C[C@@H](C)C(=O)C[C@]3(C)CC[C@]12C`, for which the IC50 in experiment [1] is 5 µg/mL (≈ 11.4 µM); in experiment [2] it was 10 µg/mL (≈ 22.8 µM); in experiment [3], 10 µg/mL (≈ 22.8 µM); in experiment [4], 57 µM; in experiment [5], 5 µg/mL (≈ 11.4 µM).
`CC1=C(O)C(=O)C=C2C1=CC(=O)[C@@H]1[C@@]2(C)CC[C@@]2(C)[C@@H]3C[C@@H](C)C(=O)C[C@]3(C)CC[C@]12C` [AMAZOQUINONE]: the concentration for half-maximal inhibition (IC50) is 2.5 µg/mL (≈ 5.73 µM) in experiment [1]; 5 µg/mL (≈ 11.5 µM) in experiment [2]; 5 µg/mL (≈ 11.5 µM) in experiment [3]; 57.3 µM in experiment [4]; 5 µg/mL (≈ 11.5 µM) in experiment [5].
